Reference: PMC4130767 (Bioorganic & medicinal chemistry letters, 2014)

Test system: serine hydrolases in the HeLa cell membrane protein fraction
Assay: ABPP-SILAC identification of serine hydrolase targets in cells
Assay type: cell-based
Conditions: 20 μM, 4 h, FP-biotin probe
Procedure, shortened: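 Intact HeLa cells were cultured with test compound at 20 μM or DMSO control for 4 h. Membrane proteins were then isolated and labelled with FP-biotin probe for ABPP-SILAC. The read-out is the light/heavy ratio per serine hydrolase: 1 means no inhibition and 0 means complete inhibition. Two independent replicates were run.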

Compound | selectivity/sensitivity profile against serine hydrolases
O=C(N1CCCCC1)n1cccn1 [compound 10] | more selective nature
N#Cc1cnn(C(=O)N2CCCCC2)c1 [compound 12] | more sensitive nature
